Ratio and Activity data for eight compounds are collected here from ChEMBL document CHEMBL1140052, “Novel insight in structure-activity relationship and bioanalysis of P-glycoprotein targeting highly potent tetrakishydroxymethyl substituted 3,9-diazatetraasteranes” (J Med Chem, 2008).

The subject of test [1] is L5178Y. Kind of test: Inhibition of P-glycoprotein expressed in mouse L5178Y cells measured by rhodamine 123 uptake assessed as fluorescence activity ratio relative to wild type mouse L5178 cells at 1 uM. The class given is cell-based. Put shortly:
(§1)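 Mouse T lymphoma parental L5178 and P-gp-expressing L5178Y cells at 2 × 10^6 cells/mL in serum-free McCoy's 5A medium. Compound added from DMSO stock, 10 min at rt. Rhodamine 123 then added (final 5.2 µM), 20 min at 37 °C. Two PBS washes, 1 × 10^4 cells read by flow cytometry. Ratio = subline/parental fluorescence, each corrected to its untreated control.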

Test [2] has as its system L5178Y. Put plainly: Inhibition of P-glycoprotein expressed in mouse L5178Y cells measured by rhodamine 123 uptake assessed as fluorescence activity ratio relative to wild type mouse L5178 cells at 10 uM. The test is classed as cell-based. Put shortly: as §1
The species entered for test [3] is Homo sapiens. Kind of test: Induction of p-glycoprotein expression in human EPG 85-257 cells after 72 hrs by Western blot analysis. The test is classed as functional, cell-based. Put shortly: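 Gastric carcinoma cells seeded at 5 × 10^5 cells/well and cultured 72 h with compound. Cells washed twice, proteins extracted with Triton X-100 and denatured 10 min at 95 °C. Protein quantified by amido black at 630 nm. 20 µg run on SDS-PAGE (4% stacking/6% resolving) and blotted. Probed with C219 (1:100) and peroxidase anti-mouse IgG (1:10000), chemiluminescence read-out. Anti-actin (1:50000) as loading control.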

Each structure is given as a SMILES string. Active and inactive are the calls of the source. No cut-off for these calls is given here.

On to `OC[C@]12C3N(Cc4cccc(OCc5ccccc5)c4)C4[C@](CO)(C5N(Cc6cccc(OCc7ccccc7)c6)C1[C@]3(CO)[C@@H](c1ccccc1)[C@@]45CO)[C@@H]2c1ccccc1`, for which the Ratio in test [1] was 117; in test [2] it was 205.
Regarding `OC[C@]12C3N(Cc4ccccc4)C4[C@](CO)(C5N(Cc6ccccc6)C1[C@]3(CO)[C@H](c1ccc(OCc3ccccc3)cc1)[C@@]45CO)[C@H]2c1ccc(OCc2ccccc2)cc1`, the Ratio in test [1] was 3.3; in test [2], 47.
For `OC[C@]12C3N(Cc4ccc(OCc5ccccc5)cc4)C4[C@](CO)(C5N(Cc6ccc(OCc7ccccc7)cc6)C1[C@]3(CO)[C@H](c1ccccc1)[C@@]45CO)[C@H]2c1ccccc1`, the Ratio stood at 2.3 in test [1] and 28 in test [2].
For the compound `OC[C@]12C3N(Cc4ccccc4)C4[C@](CO)(C5N(Cc6ccccc6)C1[C@]3(CO)[C@@H](c1ccccc1)[C@@]45CO)[C@@H]2c1ccccc1`, the Ratio in test [1] was found to be 4.1; in test [2], 29.
With `OC[C@]12C3N(Cc4ccccc4)C4[C@](CO)(C5N(Cc6ccccc6)C1[C@]3(CO)[C@H](c1cccc(OCc3ccccc3)c1)[C@@]45CO)[C@H]2c1cccc(OCc2ccccc2)c1`, the Ratio stood at 65 in test [1] and 125 in test [2].
Turning to `COc1ccc(CCN(C)CCCC(C#N)(c2ccc(OC)c(OC)c2)C(C)C)cc1OC` (configuration not stated), the Ratio turned out to be 2.1 in test [1] and 4.1 in test [2].
Take `COc1ccc(CN2C3[C@]4(CO)C5N(Cc6ccc(OC)cc6)C6[C@](CO)(C2[C@@]6(CO)[C@@H](c2ccccc2)[C@@]35CO)[C@H]4c2ccccc2)cc1`: the results for the Ratio in test [1] and in test [2] were 3.5 and 13, respectively.
In the case of `COc1ccc([C@H]2[C@@]3(CO)C4N(Cc5ccccc5)C5[C@]2(CO)C2N(Cc6ccccc6)C3[C@]4(CO)[C@H](c3ccc(OC)cc3)[C@@]52CO)cc1`, in test [3], the outcome was inactive. For the same compound, the results for the Ratio in test [1] and in test [2] were 4.3 and 57, respectively.
